{"source": "ChEMBL document CHEMBL1143066", "about": "“Characterization and optimization of selective, nonpeptidic inhibitors of cathepsin S with an unprecedented binding mode” (J Med Chem, 2007)", "proteins": {"B1": {"name": "Cathepsin S (Homo sapiens), P25774 (protein)", "chain": "MKRLVCVLLVCSSAVAQLHKDPTLDHHWHLWKKTYGKQYKEKNEEAVRRLIWEKNLKFVMLHNLEHSMGMHSYDLGMNHLGDMTSEEVMSLMSSLRVPSQWQRNITYKSNPNRILPDSVDWREKGCVTEVKYQGSCGACWAFSAVGALEAQLKLKTGKLVSLSAQNLVDCSTEKYGNKGCNGGFMTTAFQYIIDNKGIDSDASYPYKAMDQKCQYDSKYRAATCSKYTELPYGREDVLKEAVANKGPVSVGVDARHPSFFLYRSGVYYEPSCTQNVNHGVLVVGYGDLNGKEYWLVKNSWGHNFGEEGYIRMARNKGNHCGIASFPSYPEI"}}, "assay_type_in_all_cases": "functional", "key": {"[1]": {"substrate": "Cc1c(CC(=O)O)c(=O)oc2cc(NC(=O)COc3ccccc3-c3ccc(CC(C)C)c(F)c3F)ccc12", "test": "(§1) Activity of cathepsin S assessed as substrate cleavage efficiency", "summary_of_the_method": "(§2)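 Cathepsin S at 37 °C in pH 6.1 100 mM sodium phosphate, 100 mM NaCl, 1 mM DTT, 1 mM EDTA, 0.001% Tween-20. AMCA substrate added from DMSO at ≥6-fold below its K_M. Run in duplicate with and without enzyme. Fluorescence (ex 370/em 455 nm) read over up to 15 min. Slope gave V_max/K_M; k_cat/K_M used AMCA calibration and E-64c-titrated enzyme concentration.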"}, "[2]": {"substrate": "CCc1ccc(-c2ccccc2OCC(=O)Nc2ccc3c(C)c(CC(=O)O)c(=O)oc3c2)c(F)c1F", "test": "as §1", "summary_of_the_method": "as §2"}, "[3]": {"substrate": "CCCc1ccc(-c2ccccc2OCC(=O)Nc2ccc3c(C)c(CC(=O)O)c(=O)oc3c2)c(F)c1F", "test": "as §1", "summary_of_the_method": "as §2"}, "[4]": {"substrate": "COc1ccc(-c2ccccc2OCC(=O)Nc2ccc3c(C)c(CC(=O)O)c(=O)oc3c2)c(F)c1F", "test": "as §1", "summary_of_the_method": "as §2"}, "[5]": {"substrate": "CCCCc1ccc(-c2ccccc2OCC(=O)Nc2ccc3c(C)c(CC(=O)O)c(=O)oc3c2)c(F)c1F", "test": "as §1", "summary_of_the_method": "as §2"}, "[6]": {"substrate": "Cc1c(CC(=O)O)c(=O)oc2cc(NC(=O)COc3ccccc3-c3ccc(CC4CCCCC4)c(F)c3F)ccc12", "test": "as §1", "summary_of_the_method": "as §2"}, "[7]": {"substrate": "Cc1c(CC(=O)O)c(=O)oc2cc(NC(=O)COc3ccccc3-c3ccc(F)c(F)c3F)ccc12", "test": "as §1", "summary_of_the_method": "as §2"}}, "data": [{"protein": "B1", "values": [{"measurement": "kcat/Km", "setting": "[1]", "value": 288000, "unit": "M⁻¹ s⁻¹"}, {"measurement": "kcat/Km", "setting": "[2]", "value": 25900, "unit": "M⁻¹ s⁻¹"}, {"measurement": "kcat/Km", "setting": "[3]", "value": 145000, "unit": "M⁻¹ s⁻¹"}, {"measurement": "kcat/Km", "setting": "[4]", "value": 2700, "unit": "M⁻¹ s⁻¹"}, {"measurement": "kcat/Km", "setting": "[5]", "value": 85000, "unit": "M⁻¹ s⁻¹"}, {"measurement": "kcat/Km", "setting": "[6]", "value": 15700, "unit": "M⁻¹ s⁻¹"}, {"measurement": "kcat/Km", "setting": "[7]", "value": 27000, "unit": "M⁻¹ s⁻¹"}]}]}
